pIC50, pKd: −log10 of the molar value. Marks after values point to notes of the source that are not given here.
Experiments:
pancreatic lipase [1] = molecular target: T1, pancreatic lipase (Sus scrofa, UniProt P00591); test: Fluorescence titration; format: binding; conditions: for ΔG: from fluorescence data; for pKd: K a (binding constant)
T1 sequence (P00591 1-450): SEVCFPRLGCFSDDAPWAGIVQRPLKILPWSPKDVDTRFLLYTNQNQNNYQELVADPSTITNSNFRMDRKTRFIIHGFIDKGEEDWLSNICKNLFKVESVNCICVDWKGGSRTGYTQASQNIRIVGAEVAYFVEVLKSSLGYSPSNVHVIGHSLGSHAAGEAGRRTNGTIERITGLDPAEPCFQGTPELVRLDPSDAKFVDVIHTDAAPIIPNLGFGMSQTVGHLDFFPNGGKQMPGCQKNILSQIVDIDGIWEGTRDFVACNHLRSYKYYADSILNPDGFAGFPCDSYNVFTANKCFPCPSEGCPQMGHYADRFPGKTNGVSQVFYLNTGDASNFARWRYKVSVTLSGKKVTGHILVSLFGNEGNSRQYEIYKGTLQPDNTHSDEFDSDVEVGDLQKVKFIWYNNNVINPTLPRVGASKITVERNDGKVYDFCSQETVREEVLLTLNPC
In short: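 Lipase held at 6.0×10^-6 M final with 0 to 4.2×10^-5 M final test compound, in 5.0×10^-2 M Tris–HCl pH 7.4. Spectra recorded at 277, 298 and 310 K: excitation 280 nm, emission 300–500 nm, slits 5 nm. Intensities corrected for inner-filter effect.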

pancreatic lipase [2] = molecular target: T1, pancreatic lipase; test: ITC analysis of HYP titrated into lipase; format: binding
In short: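 Calorimetric titration: 1.0×10^-4 M lipase in the cell, containing 1% ethanol, titrated with 1.0×10^-3 M test compound. Injections at 180 s intervals, stirring at 250 rpm; other solutions degassed. First injection discarded. Integrated heats corrected for dilution and fitted against molar ratio. ΔG from −RT lnKa; ΔS from ΔG = ΔH − TΔS.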

pancreatic lipase [3] = molecular target: T1, pancreatic lipase; test: Enzymatic assay of lipase activity; format: biochemical; conditions: for inhibition type: Lineweaver–Burk plots, 310 K, 405 nm, pNPC 2.0–3.6 × 10^−3 M
pancreatic lipase [4] = molecular target: T1, pancreatic lipase; test: Synchronous fluorescence spectroscopy; format: binding; conditions: HYP 4.2 × 10^−5 M, 298 K
pancreatic lipase [5] = molecular target: T1, pancreatic lipase; test: Time-resolved fluorescence measurements; format: binding; conditions: fluorescence titration and time-resolved fluorescence
In short: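 Fluorescence lifetimes of free lipase and of the lipase–test compound complex at 298 K. Excitation 280 nm, emission 345 nm. Decays analysed by tail fitting, with fits judged by χ². Average lifetime calculated as Σαiτi.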

pancreatic lipase [6] = molecular target: T1, pancreatic lipase; test: Fourier-transform infrared spectroscopy of lipase secondary structure; conditions: ratio of lipase to HYP increased from 1 : 0 to 1 : 4, FT-IR, 298 K
In short: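 FT-IR at 298 K: 128 scans at 4 cm⁻¹ resolution. Lipase at 2.0×10^-4 M, alone or with test compound at different ratios. Background, protein and compound spectra subtracted; samples scanned over 1700–1500 cm⁻¹. Amide bands analysed by peak fitting.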

pancreatic lipase [7] = molecular target: T1, pancreatic lipase; conditions: cited from earlier work
lipase = conditions: cited from earlier work
[8] = from fluorescence data at 277, 298, 310 K

O=c1c(O[C@@H]2O[C@H](CO)[C@H](O)[C@H](O)[C@H]2O)c(-c2ccc(O)c(O)c2)oc2cc(O)cc(O)c12 [HYP, quercetin-3-O-β-D-galactoside]
K SV (Stern–Volmer quenching constant) (pancreatic lipase [1]; 277 K): 7.113 ± 0.029^a × 10^4 M^−1 | KSV (pancreatic lipase [1]; 277 K): 7.113 ± 0.029 × 10^4 M^−1 | n (Hill coefficient) (pancreatic lipase [1]; 277 K): 1.379 | ΔG (pancreatic lipase [1]; 277 K): -8.32 kcal/mol | K SV (Stern–Volmer quenching constant) (pancreatic lipase [1]; 298 K): 6.826 ± 0.010^b × 10^4 M^−1 | n (Hill coefficient) (pancreatic lipase [1]; 298 K): 1.337 | ΔG (pancreatic lipase [1]; 298 K): -8.489 kcal/mol | K SV (Stern–Volmer quenching constant) (pancreatic lipase [1]; 310 K): 6.247 ± 0.060^b × 10^4 M^−1 | KSV (pancreatic lipase [1]; 310 K): 6.247 ± 0.060 × 10^4 M^−1 | binding constant (pancreatic lipase [1]; 310 K): 1.048e+06 M⁻¹ | n (Hill coefficient) (pancreatic lipase [1]; 310 K): 1.286 | ΔG (pancreatic lipase [1]; 310 K): -8.587 kcal/mol | pKd (pancreatic lipase [1]; 277 K): 6.55 | pKd (pancreatic lipase [1]; 298 K): 6.28 | pKd (pancreatic lipase [1]; 310 K): 6.02 | n values (pancreatic lipase [1]; at different temperatures (277, 298, 310 K)): greater than 1 | ΔH (pancreatic lipase [1]; [8]): -6.085 kcal/mol | ΔS (pancreatic lipase [1]; [8]): 33.77 J mol^−1 K^−1 | pKd (pancreatic lipase [2]): 5.20 | ΔG (pancreatic lipase [2]; ITC): -7.091 kcal/mol | ΔH (pancreatic lipase [2]; ITC): -5.569 kcal/mol | ΔS (pancreatic lipase [2]; ITC): 21.36 J mol^−1 K^−1 | pIC50 (pancreatic lipase [3]): 2.72 | inhibition type (pancreatic lipase [3]): non-competitive inhibitor | decrease of Tyr residue fluorescence intensity (pancreatic lipase [4]; Δλ = 15 nm): 65.86% | decrease of Trp residue's fluorescence intensity (pancreatic lipase [4]; Δλ = 60 nm): 73.65% | quenching mechanism (pancreatic lipase [5]): static quenching | decrease of α-helix in lipase (pancreatic lipase [6]): 1.6%

CCCCCCCCCCC[C@@H](C[C@@H]1OC(=O)[C@H]1CCCCCC)OC(=O)[C@H](CC(C)C)NC=O [orlistat, reference compound]
inhibition type (pancreatic lipase [3]): competitive inhibition | reversibility of inhibition (pancreatic lipase [7]): irreversible inhibition

C[C@@H]1O[C@@H](Oc2c(-c3ccc(O)c(O)c3)oc3cc(O)cc(O)c3c2=O)[C@H](O)[C@H](O)[C@H]1O [quercetin 3-rhamnoside]
lipase inhibition (lipase): effective in lipase inhibition

Reference: paper PMC9950857 (RSC Advances, 2023)
